Assay outcomes from PubChem.
HDAC3 inhib: human HDAC3 inhibition; 320,000 compounds, 0.15% hits; AID 2718; inhibition, % at 8.3 µM; recombinant HDAC3, fluorogenic peptide/trypsin coupled, fluorescence; in the data active means inhibition above about 26%, passing the limit was not always enough
Fh CTSL1 inh: counter-screen for PFM18AAP inhibitors: inhibitors of F. hepatica cathepsin L1; recombinant F. hepatica cathepsin L1, Z-Leu-Arg-MCA fluorescence; inhibition, % at 5.96 µM; 300,000 compounds, 0.49% hits; AID 1906;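 active means inhibition above the mean of all tested compounds plus 3 SD, set per screening campaign, cut at about 17% in these data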;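 further: 0% = plate median of test compound wells and 100% = 1 µM Z-Phe-Ala-diazomethylketone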
SENP1 FRET inh: blocks the human SENP1 SUMO protease catalytic domain | Q9P0U3 | recombinant SENP1 catalytic domain, CyPet-SUMO1-YPet FRET cleavage | inhibition, % at 10 µM | 360,000 compounds, 0.21% hits | AID 624204;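 active means inhibition at least 30% at 10 µM, raw YFP signal under a set limit, fluorescence ratio 0.5 to 1.5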;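 further: 0% = enzyme with DMSO and 100% = no enzyme wells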
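Test system: human SENP1 catalytic domain; medium: Tris pH 8 buffer plus EDTA, NaCl, BME, BSA, NP40, catalase; incubation: 50 min reaction at room temperature; technique: FRET, CFP and YFP emission; controls: no-enzyme low control and enzyme-plus-DMSO high control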
M18AAP inhibitor: PfM18AAP enzyme inhibition; AID 1822; recombinant PfM18AAP, H-Glu-NHMec fluorogenic cleavage; 290,000 compounds, 1.2% hits; inhibition, % at 7.35 µM;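 active means inhibition above the campaign mean inhibition over all tested compounds plus 3 SD, cut at about 28% in these data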;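 further: 0% = plate median of test compound wells and 100% = 2 mM ZnCl2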
AHR act: activators of human aryl hydrocarbon receptor; P35869; AHR-responsive luciferase reporter cells, luminescence; activation, % at 5 µM; 320,000 compounds, 2.5% hits; AID 2796; in the data active means activation above about 47%;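 further: 0% = vehicle wells and 100% = reference agonist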
Target sequence (P35869 whole entry, looked up): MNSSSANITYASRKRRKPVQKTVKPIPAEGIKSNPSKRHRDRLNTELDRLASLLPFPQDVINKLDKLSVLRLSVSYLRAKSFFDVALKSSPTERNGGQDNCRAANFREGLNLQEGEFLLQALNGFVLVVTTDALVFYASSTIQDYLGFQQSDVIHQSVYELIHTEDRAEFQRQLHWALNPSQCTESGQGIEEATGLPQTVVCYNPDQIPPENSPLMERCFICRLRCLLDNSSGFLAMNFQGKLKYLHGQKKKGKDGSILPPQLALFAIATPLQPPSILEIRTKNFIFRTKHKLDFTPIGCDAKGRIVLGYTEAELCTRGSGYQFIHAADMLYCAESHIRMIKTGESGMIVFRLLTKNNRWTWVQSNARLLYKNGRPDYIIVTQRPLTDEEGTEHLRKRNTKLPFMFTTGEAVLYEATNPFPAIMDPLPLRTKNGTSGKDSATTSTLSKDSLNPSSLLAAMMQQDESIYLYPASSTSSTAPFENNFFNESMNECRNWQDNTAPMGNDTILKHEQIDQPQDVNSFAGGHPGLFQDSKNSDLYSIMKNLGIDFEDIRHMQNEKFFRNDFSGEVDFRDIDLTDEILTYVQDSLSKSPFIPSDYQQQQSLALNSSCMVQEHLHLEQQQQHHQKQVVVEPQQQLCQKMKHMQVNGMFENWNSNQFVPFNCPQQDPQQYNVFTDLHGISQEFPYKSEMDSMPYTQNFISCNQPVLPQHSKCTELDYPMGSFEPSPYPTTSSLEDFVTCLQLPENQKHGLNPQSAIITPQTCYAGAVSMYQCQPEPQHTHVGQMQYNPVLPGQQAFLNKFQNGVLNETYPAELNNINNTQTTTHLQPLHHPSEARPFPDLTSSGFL
FXN GAA850 act: increases GAA850 frataxin promoter reporter activity. HEK293 lucGAA850 FXN promoter luciferase reporter, 24 h; percent of 10 µM SAHA response. activation, % at 6 µM. 360,000 compounds, 0.56% hits;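 active means activation above the average of all compounds screened plus 3 SD, cutoff fixed separately per campaign, cut at about 7.5% in these data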;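 further: 0% = DMSO wells and 100% = 10 µM SAHA wells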
SENP1 inh conf: confirmation of human SENP1 SUMO protease inhibitors. shares compounds with SENP1 FRET inh. recombinant SENP1, CyPet-SUMO1-YPet FRET cleavage. inhibition, % at 10 µM. 520 compounds, 34% hits; in the data active means inhibition mostly above about 35%, no sharp cut-off; inactive means mostly below about 32%;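 further: 0% = enzyme with DMSO and 100% = no enzyme control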
SENP1 kinetic: SENP1 (human) inhibition, kinetic confirmation | shares compounds with SENP1 FRET inh | recombinant SENP1, CyPet-SUMO1-YPet FRET kinetic cleavage | inhibition, % at 10 µM | 520 compounds, 26% hits; in the data active means inhibition mostly above about 32%, no sharp cut-off; inactive means mostly below about 29%;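 further: 0% = DMSO with enzyme and 100% = no enzyme substrate only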
* = called active by the depositor; / = not tested or not shown. The list is not random: actives were taken first. Their share in the collection is about 4.2%.

SMILES	HDAC3 inhib	Fh CTSL1 inh	SENP1 FRET inh	M18AAP inhibitor	AHR act	FXN GAA850 act	SENP1 inh conf	SENP1 kinetic
C[C@@H]1O[C@@H](OC[C@H]2O[C@@H](Oc3cc(O)c4c(=O)cc(-c5ccc(O)c(O)c5)oc4c3)[C@H](O)[C@@H](O)[C@@H]2O)[C@H](O)[C@H](O)[C@H]1O	11	/	43*	/	0	0	57*	42*
CC1CCc2nc(NC(=O)CCSc3ccccc3)sc2C1 (centres undefined)	6	1	1	1	-1	-1	/	/
Cc1ccccc1C[n+]1cccc2ccccc21	5	-3	34*	/	12	1	6	3
CCN(CC)CCn1c2ccccc2c2n[nH]c(=S)nc21	-3	13	2	22	9	-1	/	/
O=c1[nH]c2cc([N+](=O)[O-])ccc2c2cc(Br)ccc12	/	/	33*	/	/	6	25	14
CCOC(=O)C1=C(c2ccccc2)NC(=O)NC1c1cc(Cl)c(O)c(OC)c1 (centres undefined)	4	2	32*	5	0	0	30	23
CN(C)NC(=S)Nc1ccc2nc(-c3ccccn3)c(-c3ccccn3)nc2c1	4	4	59*	6	7	2	38*	31
O=[N+]([O-])c1cccc(-c2cc(-c3cc(Br)ccc3O)[nH]n2)c1	3	1	1	-5	10	2	/	/
COc1ccc(-c2cn(CCc3c[nH]c4ccccc34)nn2)cc1	-2	-16	0	-8	-7	0	/	/
CC(C)Oc1cccc(C(=O)NC(=S)Nc2ccc3c4c(cccc24)CC3)c1	5	4	37*	0	2	1	6	2
Cc1cc(Nc2ccc(Cl)cc2)nc(N)n1	4	2	-1	1	7	4	/	/
Cc1ccc(NC(=O)C2(NC(=O)c3ccccn3)CCCCC2)cc1Br	6	0	-2	-5	10	4	/	/
NS(=O)(=O)c1ccc(CNC(=S)NC2CCCCC2)cc1	/	-3	40*	-2	5	2	-5	-5
CC1NC(=O)c2cc3ccccc3cc2-n2c1nc1cc(Cl)ccc1c2=O (centres undefined)	/	/	-11	/	/	0	/	/
CCCCCc1nnc(NC(=O)CN2C(=O)C3CCCCC3C2=O)s1 (centres undefined)	0	0	1	-2	-1	2	/	/
O=C(OCc1ccc(O)cc1)c1c(-c2ccsc2)oc2ccc(N3CCOCC3)cc12	5	2	36*	2	22	2	19	21
O=C(Nc1ccc2c(c1)OCCO2)C(c1ccccc1)n1c(=O)c(-c2ccco2)nc2ccccc21 (centres undefined)	/	/	-19	/	/	/	/	/
Cc1ccc(C(=O)N2CCC(C)CC2)cc1C	-2	-4	-1	2	4	1	/	/
CN(C)c1nc(-c2ccc([N+](=O)[O-])cc2)cs1	7	4	46*	3	-8	2	20	25
CC(=O)Oc1ccc(Cl)cc1/C=C/c1ccc2ccccc2n1	-7	-1	34*	4	71*	6	38*	16
COc1cccc(-c2nc3nc(C)cc(C)n3c2Nc2c(C)cccc2C)c1	/	/	64*	/	/	/	36*	20
CC(c1ccco1)N(C(=O)c1cccs1)c1ccccn1 (centres undefined)	7	2	30*	0	-2	1	-6	6
COc1cc2c(cc1OC)C(c1cc(Br)ccc1O)N(C(C)=O)CC2 (centres undefined)	3	-1	-1	/	0	1	/	/
O=C(CN1C(=O)NC2(CCCCCC2)C1=O)N1CCN(c2ccccc2)CC1	0	/	0	/	-1	2	/	/
O=C1C=C(Nc2ccc(Cl)cc2)C(=O)N1c1ccc(Cl)cc1	/	0	34*	-6	13	0	38*	37*
